According to ChEMBL document CHEMBL3399995, “Synthesis and biological evaluation of benzimidazole acridine derivatives as potential DNA-binding and apoptosis-inducing agents” (Bioorg Med Chem, 2015):
Values belong to the molecule of their own block, whether it stands above or below them. The source made the active and inactive calls. The rule behind the calls is not given here.

Key:
[1] = molecular target: T1, DNA topoisomerase 1 (Homo sapiens) (UniProt P11387); experiment: Inhibition of recombinant human DNA topoisomerase 1 assessed as relaxation of plasmid DNA pBR322 at 50 uM by agarose gel electrophoresis
T1 sequence (whole entry): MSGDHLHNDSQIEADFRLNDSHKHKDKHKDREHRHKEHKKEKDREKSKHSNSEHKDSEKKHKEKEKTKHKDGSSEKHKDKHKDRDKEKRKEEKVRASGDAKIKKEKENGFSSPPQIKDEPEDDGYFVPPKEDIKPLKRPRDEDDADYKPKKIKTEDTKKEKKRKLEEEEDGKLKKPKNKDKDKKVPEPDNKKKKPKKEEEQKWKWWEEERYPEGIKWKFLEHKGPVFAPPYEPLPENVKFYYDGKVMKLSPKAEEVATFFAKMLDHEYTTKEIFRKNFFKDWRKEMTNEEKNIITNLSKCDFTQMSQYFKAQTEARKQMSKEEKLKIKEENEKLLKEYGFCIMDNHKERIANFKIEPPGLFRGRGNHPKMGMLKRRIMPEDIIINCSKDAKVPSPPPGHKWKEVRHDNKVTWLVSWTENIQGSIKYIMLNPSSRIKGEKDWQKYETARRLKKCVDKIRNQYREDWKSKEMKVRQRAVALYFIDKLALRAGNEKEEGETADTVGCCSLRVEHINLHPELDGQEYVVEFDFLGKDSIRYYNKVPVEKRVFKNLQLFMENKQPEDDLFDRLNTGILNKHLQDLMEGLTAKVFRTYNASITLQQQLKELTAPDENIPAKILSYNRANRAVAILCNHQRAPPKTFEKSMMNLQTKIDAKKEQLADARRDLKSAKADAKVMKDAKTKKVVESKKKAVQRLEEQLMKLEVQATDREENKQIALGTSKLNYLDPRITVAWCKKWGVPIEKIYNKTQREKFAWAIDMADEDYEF
Method in brief: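 pBR322 (100 ng) was incubated with 1.0 unit recombinant human topoisomerase I and compound (50 μM) at 37 °C for 30 min. Relaxation buffer was 35 mM Tris-HCl pH 8.0, 5 mM MgCl2, 72 mM KCl, 0.01% BSA, 2 mM spermidine, 5 mM DTT. Products were resolved on 1% agarose in TAE at 100 V for 25 min and stained with ethidium bromide.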

HepG2 = experiment: Antiproliferative activity against human HepG2 cells after 48 hrs by MTT assay; assay type: functional, cell-based; settings: HepG2, 48 h
Method in brief: (§1)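 Cells were grown at 37 °C in 5% CO₂ with 10% FBS, penicillin and streptomycin. Media were IMDM for K562; DMEM for HepG-2, A-375, U-118 MG and A172; RPMI 1640 for CNE-2 and HeLa; MEM-EBSS for U251. MTT (5 mg/mL) was added for 4 h at 37 °C, formazan dissolved in DMSO, and A490 read. IC50 is the concentration giving 50% growth inhibition.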

K562 [2] = experiment: Antiproliferative activity against human K562 cells after 48 hrs by MTT assay; assay type: functional, cell-based; settings: K562, 48 h; method in brief: as §1
K562 [3] = experiment: Induction of apoptosis in human K562 cells assessed as activation of caspase 3 at 10 uM after 48 hrs by Western blot analysis; assay type: functional, cell-based
Method in brief: (§2)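 K562 cells in 6 cm dishes were exposed to 1, 5 or 10 μM for 48 h, then lysed at 0 °C for 0.5 h and spun at 20,000 g for 10 min. Protein was measured by BCA. Lysates were run on 12% SDS-PAGE and transferred to PVDF. Membranes were blocked in 5% milk for 1 h, then given primary antibody overnight at 4 °C.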

K562 [4] = experiment: Induction of apoptosis in human K562 cells assessed as early apoptotic cells at 10 uM by annexin V-FITC/propidium iodide staining-based flow cytometry (reference value: 0.709%)
K562 [5] = experiment: Induction of apoptosis in human K562 cells assessed as necrotic cells at 2.5 uM by annexin V-FITC/propidium iodide staining-based flow cytometry (reference value: 0.203%); assay type: functional
K562 [6] = experiment: Induction of apoptosis in human K562 cells assessed as late apoptotic or necrotic cells at 2.5 uM by annexin V-FITC/propidium iodide staining-based flow cytometry (reference value: 0.162%)
K562 [7] = experiment: Induction of apoptosis in human K562 cells assessed as loss of mitochondrial membrane potential at 2.5 uM using JC-1 staining by fluorescence assay; assay type: functional, cell-based
Method in brief: (§3)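 Mitochondrial membrane potential in treated K562 cells (0, 2.5, 10 μM) was measured with a JC-1 kit. Red fluorescence marks high potential and green marks low. CCCP at 10 μM served as positive control.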

K562 [8] = experiment: Induction of apoptosis in human K562 cells assessed as loss of mitochondrial membrane potential at 10 uM using JC-1 staining by fluorescence assay; assay type: functional, cell-based; method in brief: as §3
Calf thymus DNA [9] = experiment: Binding affinity to calf thymus DNA after 3 mins by UV-vis absorption spectra analysis; assay type: nucleic-acid assay, Bos taurus
Method in brief: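 ct DNA titration of the compound (40 μM) in 10 mM Tris-HCl, 10 mM NaCl, pH 7.0, at [DNA]/[compound] 0–1.0, in a 1.0 cm quartz cell. Samples sat 3 min before UV-vis spectra were recorded. Kb was taken as the slope-to-intercept ratio of [DNA]/(εa−εf) plotted against [DNA].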

Calf thymus DNA [10] = experiment: Binding affinity to calf thymus DNA after 3 mins by fluorescence absorption spectroscopy; assay type: nucleic-acid assay; settings: Bos taurus
Method in brief: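 Fluorescence titration of the compound (3.75 μM final) in 10 mM Tris-HCl, 10 mM NaCl, pH 7.0, with ct DNA at 0, 1, 2, 3, 4 and 5 μM final. Samples sat 3 min before emission spectra were recorded. The binding constant came from the Stern-Volmer fit F0/F = 1 + K[Q], with [Q] the DNA concentration.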

K562 [11] = experiment: Induction of apoptosis in human K562 cells assessed as apoptotic cells at 10 uM by annexin V-FITC/propidium iodide staining-based flow cytometry (reference value: 0.162%)
K562 [12] = experiment: Induction of apoptosis in human K562 cells assessed as viable cells at 2.5 uM by annexin V-FITC/propidium iodide staining-based flow cytometry (reference value: 98.9%); assay type: functional; settings: read-out: Activity
K562 [13] = experiment: Induction of apoptosis in human K562 cells assessed as necrotic cells at 10 uM by annexin V-FITC/propidium iodide staining-based flow cytometry (reference value: 0.203%); assay type: functional
U-251 = experiment: Antiproliferative activity against human U251 cells after 48 hrs by MTT assay; assay type: functional, cell-based; settings: U-251, 48 h; method in brief: as §1
[14] = Antiproliferative activity against human CNE2 cells after 48 hrs by MTT assay; assay type: functional, cell-based; settings: CNE-2, 48 h; method in brief: as §1
K562 [15] = experiment: Induction of apoptosis in human K562 cells assessed as PARP cleavage at 10 uM after 48 hrs by Western blot analysis; assay type: functional, cell-based; method in brief: as §2
HeLa = experiment: Antiproliferative activity against human HeLa cells after 48 hrs by MTT assay; assay type: functional, cell-based; method in brief: as §1
A-375 = experiment: Antiproliferative activity against human A375 cells after 48 hrs by MTT assay; assay type: functional, cell-based; settings: A-375, 48 h; method in brief: as §1
K562 [16] = experiment: Induction of apoptosis in human K562 cells assessed as viable cells at 10 uM by annexin V-FITC/propidium iodide staining-based flow cytometry (reference value: 98.9%); assay type: functional; settings: read-out: Activity
K562 [17] = experiment: Induction of apoptosis in human K562 cells assessed as activation of caspase 7 at 10 uM after 48 hrs by Western blot analysis; assay type: functional, cell-based; method in brief: as §2
K562 [18] = experiment: Induction of apoptosis in human K562 cells assessed as activation of caspase 9 at 10 uM after 48 hrs by Western blot analysis; assay type: functional, cell-based; method in brief: as §2
[19] = Antiproliferative activity against human A172 cells after 48 hrs by MTT assay; assay type: functional, cell-based; settings: A 172, 48 h; method in brief: as §1
K562 [20] = experiment: Induction of apoptosis in human K562 cells assessed as early apoptotic cells at 2.5 uM by annexin V-FITC/propidium iodide staining-based flow cytometry (reference value: 0.709%)
[21] = Antiproliferative activity against human U118MG cells after 48 hrs by MTT assay; assay type: functional, cell-based; settings: U-118-MG; method in brief: as §1
K562 [22] = experiment: Induction of apoptosis in human K562 cells assessed as downregulation of Bcl-xL protein expression at 10 uM after 48 hrs by Western blot analysis; assay type: functional, cell-based; method in brief: as §2

SMILES: c1ccc2[nH]c(-c3ccc(Nc4c5ccccc5nc5ccccc45)cc3)nc2c1
inhibition [1]: Active
IC50 (HepG2): > 50 µM
IC50 (K562 [2]): 2.82 µM

SMILES: Cc1ccc2c(NCc3nc4ccccc4[nH]3)c3ccccc3nc2c1
inhibition [1]: Active
IC50 (HepG2): 32.6 µM
IC50 (K562 [2]): 25.1 µM

SMILES: COc1cccc2c(NCc3nc4ccccc4[nH]3)c3ccccc3nc12
inhibition [1]: Active
IC50 (HepG2): 28.5 µM
IC50 (K562 [2]): 7.46 µM

SMILES: COc1ccc2c(NCc3nc4ccccc4[nH]3)c3ccccc3nc2c1
inhibition [1]: Active
IC50 (HepG2): 15.4 µM
IC50 (K562 [2]): 15.2 µM

SMILES: c1ccc2[nH]c(Nc3c4ccccc4nc4ccccc34)nc2c1
inhibition [1]: Active
IC50 (HepG2): 4.01 µM
IC50 (K562 [2]): > 50 µM

SMILES: Fc1cc2nc3ccccc3c(NCc3nc4ccccc4[nH]3)c2cc1F
inhibition [1]: Active
IC50 (HepG2): 25.7 µM
IC50 (K562 [2]): 17.4 µM

SMILES: Cc1cccc2c(NCc3nc4ccccc4[nH]3)c3ccccc3nc12
inhibition [1]: Active
IC50 (HepG2): > 50 µM
IC50 (K562 [2]): 42.6 µM

SMILES: Fc1ccc2c(NCc3nc4ccccc4[nH]3)c3ccccc3nc2c1
inhibition [1]: Active
IC50 (HepG2): 10.7 µM
IC50 (K562 [2]): 28.5 µM

SMILES: COc1ccc2nc3ccccc3c(Nc3nc4ccccc4[nH]3)c2c1
inhibition [1]: Active
IC50 (HepG2): 4.53 µM
IC50 (K562 [2]): 8.63 µM

SMILES: c1ccc2[nH]c(Sc3c4ccccc4nc4ccccc34)nc2c1
inhibition [1]: Active
IC50 (HepG2): > 50 µM
IC50 (K562 [2]): 14 µM

SMILES: c1ccc2[nH]c(CNc3c4ccccc4nc4ccccc34)nc2c1
inhibition [1]: Active
IC50 (HepG2): > 50 µM
IC50 (K562 [2]): 11.2 µM

SMILES: COc1cccc2c(Nc3nc4ccccc4[nH]3)c3ccccc3nc12
inhibition [1]: Active
IC50 (HepG2): 6.32 µM
IC50 (K562 [2]): 7.2 µM

The next lines start with results.

inhibition [1]: Active
IC50 (HepG2): 40.6 µM
IC50 (K562 [2]): 11.8 µM
SMILES: Clc1ccc2nc3ccccc3c(NCc3nc4ccccc4[nH]3)c2c1

inhibition [1]: Active
IC50 (HepG2): 38.8 µM
IC50 (K562 [2]): 12.3 µM
SMILES: Cc1ccc2nc3ccccc3c(NCc3nc4ccccc4[nH]3)c2c1

inhibition [1]: Active
IC50 (HepG2): > 50 µM
IC50 (K562 [2]): 7.52 µM
SMILES: CCc1ccc2nc3ccccc3c(NCc3nc4ccccc4[nH]3)c2c1

inhibition [1]: Active
IC50 (HepG2): 8.92 µM
IC50 (K562 [2]): 4.68 µM
SMILES: COc1ccc2nc3ccccc3c(NCc3nc4ccccc4[nH]3)c2c1

Activity (Calf thymus DNA [10]): Active
IC50 (U-251): 2.39 µM
IC50 (HeLa): 2.76 µM
IC50 (A-375): 3.2 µM
inhibition [1]: Active
IC50 (HepG2): 8.11 µM
IC50 (K562 [2]): 2.68 µM
SMILES: CCCCc1ccc2nc3ccccc3c(NCc3nc4ccccc4[nH]3)c2c1
Activity (K562 [3]): Active
early apoptotic cells at 10 µM (K562 [4]): 57.3%
Activity (K562 [5]): 0.55%
late apoptotic or necrotic cells at 2.5 µM (K562 [6]): 1.27%
Activity (K562 [7]): Active
Activity (K562 [8]): Active
Kb (Calf thymus DNA [9]): 1.88 ×10⁵ /M
apoptotic cells at 10 µM (K562 [11]): 10.6%
viability at 2.5 µM (K562 [12]): 83.3%
Activity (K562 [13]): 1.37%
IC50 [14]: 2.62 µM
Activity (K562 [15]): Active
viability at 10 µM (K562 [16]): 30.8%
Activity (K562 [17]): Active
Activity (K562 [18]): Active
IC50 [19]: 2.86 µM
early apoptotic cells at 2.5 µM (K562 [20]): 14.9%
IC50 [21]: 1.98 µM
Activity (K562 [22]): Active
